From ChEMBL document CHEMBL2040727, “Substituted thiazoles VI. Synthesis and antitumor activity of new 2-acetamido- and 2 or 3-propanamido-thiazole analogs” (2012)

What was measured:
Assay type in all cases: functional
[1] = tested on: MDA-MB-468; experiment: Growth inhibition of human MDA-MB-468 cells at 10 uM after 48 hrs by coulter counter analysis; settings: MDA-MB-468, 48 h, read-out: GI
Summary of the method: (§1)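 Single-dose NCI 60-line panel screen of test compounds. Cells grown in RPMI 1640 with 10% FBS. Compounds dissolved in DMSO, then diluted in phosphate buffer saline (final DMSO below 1%). Wells run in duplicate at 6 × 10⁴ cells/ml. Controls held PBS and DMSO at matching dilutions. Incubation 48 h at 37 °C under humidified 5% CO2. Cells diluted tenfold in saline and counted by Coulter counter. Percent growth inhibition taken from mean-graph of treated-cell growth.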

[2] = tested on: SF-539; experiment: Growth inhibition of human SF539 cells at 10 uM after 48 hrs by coulter counter analysis; settings: SF-539, 48 h, read-out: GI; summary of the method: as §1
[3] = tested on: SK-MEL-28; experiment: Growth inhibition of human SK-MEL-28 cells at 10 uM after 48 hrs by coulter counter analysis; settings: SK-MEL-28, 48 h, read-out: GI; summary of the method: as §1
[4] = tested on: SNB-19; experiment: Growth inhibition of human SNB19 cells at 10 uM after 48 hrs by coulter counter analysis; settings: SNB-19, 48 h, read-out: GI; summary of the method: as §1
[5] = tested on: ACHN; experiment: Growth inhibition of human ACHN cells at 10 uM after 48 hrs by coulter counter analysis; settings: read-out: GI; summary of the method: as §1
[6] = tested on: MDA-MB-435; experiment: Growth inhibition of human MDA-MB-435 cells at 10 uM after 48 hrs by coulter counter analysis; settings: MDA-MB-435, 48 h, read-out: GI; summary of the method: as §1
[7] = tested on: OVCAR-8; experiment: Growth inhibition of human OVCAR8 cells at 10 uM after 48 hrs by coulter counter analysis; settings: OVCAR-8, 48 h, read-out: GI; summary of the method: as §1
[8] = tested on: T47D; experiment: Growth inhibition of human T47D cells at 10 uM after 48 hrs by coulter counter analysis; settings: read-out: GI
Summary of the method: (§2)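 Single-dose screen in the NCI 60 cell line panel. Cells grown in RPMI 1640 with 10% FBS. Compounds dissolved in DMSO and diluted in phosphate buffered saline, final DMSO under 1%. Duplicate wells seeded from culture at 6 × 10⁴ cells/ml. Incubated 48 h at 37 °C, humidified, 5% CO2. Cells diluted tenfold in saline and Coulter-counted. Percent growth inhibition computed against PBS/DMSO controls.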

[9] = Growth inhibition of human NCI-ADR-RES cells at 10 uM after 48 hrs by coulter counter analysis; settings: read-out: GI; summary of the method: as §1
[10] = tested on: EKVX; experiment: Growth inhibition of human EKVX cells at 10 uM after 48 hrs by coulter counter analysis; settings: read-out: GI; summary of the method: as §1
[11] = tested on: K562; experiment: Growth inhibition of human K562 cells at 10 uM after 48 hrs by coulter counter analysis; settings: K562, 48 h, read-out: GI; summary of the method: as §1
[12] = tested on: NCI-H226; experiment: Growth inhibition of human NCI-H226 cells at 10 uM after 48 hrs by coulter counter analysis; settings: NCI-H226, 48 h, read-out: GI; summary of the method: as §1
[13] = tested on: OVCAR-5; experiment: Growth inhibition of human OVCAR5 cells at 10 uM after 48 hrs by coulter counter analysis; settings: OVCAR-5, 48 h, read-out: GI; summary of the method: as §1
[14] = tested on: BT-549; experiment: Growth inhibition of human BT549 cells at 10 uM after 48 hrs by coulter counter analysis; settings: BT-549, 48 h, read-out: GI; summary of the method: as §1
[15] = tested on: KM12; experiment: Growth inhibition of human KM12 cells at 10 uM after 48 hrs by coulter counter analysis; settings: KM12, 48 h, read-out: GI; summary of the method: as §1
[16] = tested on: MDA-MB-231; experiment: Growth inhibition of human MDA-MB-231 cells at 10 uM after 48 hrs by coulter counter analysis; settings: MDA-MB-231, 48 h, read-out: GI; summary of the method: as §1
[17] = tested on: CAKI-1; experiment: Growth inhibition of human Caki1 cells at 10 uM after 48 hrs by coulter counter analysis; settings: CAKI-1, 48 h, read-out: GI; summary of the method: as §1
[18] = tested on: HOP-92; experiment: Growth inhibition of human HOP92 cells at 10 uM after 48 hrs by coulter counter analysis; settings: HOP-92, 48 h, read-out: GI; summary of the method: as §1
[19] = tested on: UO-31; experiment: Growth inhibition of human UO31 cells at 10 uM after 48 hrs by coulter counter analysis; settings: UO-31, 48 h, read-out: GI; summary of the method: as §2
[20] = tested on: HOP-62; experiment: Growth inhibition of human HOP62 cells at 10 uM after 48 hrs by coulter counter analysis; settings: HOP-62, 48 h, read-out: GI; summary of the method: as §1
[21] = tested on: LOX IMVI; experiment: Growth inhibition of human LOXIMVI cells at 10 uM after 48 hrs by coulter counter analysis; settings: read-out: GI; summary of the method: as §1
[22] = tested on: SK-MEL-2; experiment: Growth inhibition of human SK-MEL-2 cells at 10 uM after 48 hrs by coulter counter analysis; settings: SK-MEL-2, 48 h, read-out: GI; summary of the method: as §1
[23] = tested on: A498; experiment: Growth inhibition of human A498 cells at 10 uM after 48 hrs by coulter counter analysis; settings: A498, 48 h, read-out: GI; summary of the method: as §1
[24] = tested on: SNB-75; experiment: Growth inhibition of human SNB75 cells at 10 uM after 48 hrs by coulter counter analysis; settings: SNB-75, 48 h, read-out: GI; summary of the method: as §2
[25] = tested on: HCC 2998; experiment: Growth inhibition of human HCC2998 cells at 10 uM after 48 hrs by coulter counter analysis; settings: HCC 2998, 48 h, read-out: GI; summary of the method: as §1
[26] = tested on: SN12C; experiment: Growth inhibition of human SN12C cells at 10 uM after 48 hrs by coulter counter analysis; settings: read-out: GI; summary of the method: as §1
[27] = tested on: NCI-H522; experiment: Growth inhibition of human NCI-H522 cells at 10 uM after 48 hrs by coulter counter analysis; settings: NCI-H522, 48 h, read-out: GI; summary of the method: as §1
[28] = tested on: 786-0; experiment: Growth inhibition of human 786-0 cells at 10 uM after 48 hrs by coulter counter analysis; settings: 786-0, 48 h, read-out: GI; summary of the method: as §1
[29] = tested on: OVCAR-3; experiment: Growth inhibition of human OVCAR3 cells at 10 uM after 48 hrs by coulter counter analysis; settings: OVCAR-3, 48 h, read-out: GI; summary of the method: as §1
[30] = tested on: SK-MEL-5; experiment: Growth inhibition of human SK-MEL-5 cells at 10 uM after 48 hrs by coulter counter analysis; settings: SK-MEL-5, 48 h, read-out: GI; summary of the method: as §1
[31] = tested on: HT-29; experiment: Growth inhibition of human HT-29 cells at 10 uM after 48 hrs by coulter counter analysis; settings: HT-29, 48 h, read-out: GI; summary of the method: as §1
[32] = tested on: A549; experiment: Growth inhibition of human A549/ATCC cells at 10 uM after 48 hrs by coulter counter analysis; settings: A549, 48 h, read-out: GI; summary of the method: as §1
[33] = tested on: NCI-H460; experiment: Growth inhibition of human NCI-H460 cells at 10 uM after 48 hrs by coulter counter analysis; settings: NCI-H460, 48 h, read-out: GI; summary of the method: as §1
[34] = tested on: OVCAR-4; experiment: Growth inhibition of human OVCAR4 cells at 10 uM after 48 hrs by coulter counter analysis; settings: OVCAR-4, 48 h, read-out: GI; summary of the method: as §1

| Compound | inhibition of growth at 10 µM [1] | inhibition of growth at 10 µM [2] | inhibition of growth at 10 µM [3] | inhibition of growth at 10 µM [4] | inhibition of growth at 10 µM [5] | inhibition of growth at 10 µM [6] | inhibition of growth at 10 µM [7] | inhibition of growth at 10 µM [8] | inhibition of growth at 10 µM [9] | inhibition of growth at 10 µM [10] | inhibition of growth at 10 µM [11] | inhibition of growth at 10 µM [12] | inhibition of growth at 10 µM [13] | inhibition of growth at 10 µM [14] | inhibition of growth at 10 µM [15] | inhibition of growth at 10 µM [16] | inhibition of growth at 10 µM [17] | inhibition of growth at 10 µM [18] | inhibition of growth at 10 µM [19] | inhibition of growth at 10 µM [20] | also measured |
| --- | --- | --- | --- | --- | --- | --- | --- | --- | --- | --- | --- | --- | --- | --- | --- | --- | --- | --- | --- | --- | --- |
| CN1CCN(CCC(=O)Nc2nc(-c3ccccc3)cs2)CC1 | < 10% | < 10% | < 10% | < 10% | < 10% | < 10% | < 10% | < 10% | 13% | < 10% | < 10% | 17.4% | < 10% | 16.5% | < 10% | 11.6% | 15.9% | 24.5% | 54% | 14.5% | inhibition of growth at 10 µM [21]: 11.1%; inhibition of growth at 10 µM [22]: < 10%; inhibition of growth at 10 µM [23]: < 10%; inhibition of growth at 10 µM [24]: 30.5%; inhibition of growth at 10 µM [25]: < 10%; inhibition of growth at 10 µM [26]: 17.2%; inhibition of growth at 10 µM [27]: 16.5%; inhibition of growth at 10 µM [28]: < 10%; inhibition of growth at 10 µM [29]: < 10%; inhibition of growth at 10 µM [30]: < 10%; inhibition of growth at 10 µM [31]: < 10%; inhibition of growth at 10 µM [32]: < 10%; inhibition of growth at 10 µM [33]: < 10%; inhibition of growth at 10 µM [34]: < 10% |
| O=C(CN1CCN(c2ccccc2)CC1)Nc1nc(-c2ccccc2)cs1 | 30.4% | < 10% | < 10% | 10.1% | 16.2% | < 10% | < 10% | 29.7% | 23% | < 10% | 20% | 19.1% | < 10% | 11.3% | < 10% | 29.2% | 36.6% | 25.6% | 51.4% | < 10% | inhibition of growth at 10 µM [21]: 11.5%; inhibition of growth at 10 µM [22]: 11.6%; inhibition of growth at 10 µM [23]: 44.1%; inhibition of growth at 10 µM [24]: 29.7%; inhibition of growth at 10 µM [25]: < 10%; inhibition of growth at 10 µM [26]: 17.3%; inhibition of growth at 10 µM [27]: 29.7%; inhibition of growth at 10 µM [28]: < 10%; inhibition of growth at 10 µM [29]: < 10%; inhibition of growth at 10 µM [30]: 31.9%; inhibition of growth at 10 µM [31]: 23.8%; inhibition of growth at 10 µM [32]: 17.6%; inhibition of growth at 10 µM [33]: 25%; inhibition of growth at 10 µM [34]: < 10% |
| O=C(CCN1CCN(c2ccccc2)CC1)Nc1nc(-c2ccccc2)cs1 | 33.4% | 15.4% | < 10% | 10.3% | 16.4% | 13.4% | 23.6% | 20.4% | 34.6% | 24.8% | 32.6% | 26.6% | 18.8% | 26.1% | 10.7% | < 10% | 37.7% | 59.6% | 68.9% | 24.8% | inhibition of growth at 10 µM [21]: 25.7%; inhibition of growth at 10 µM [22]: < 10%; inhibition of growth at 10 µM [23]: 67.5%; inhibition of growth at 10 µM [24]: 28.6%; inhibition of growth at 10 µM [25]: < 10%; inhibition of growth at 10 µM [26]: 33.5%; inhibition of growth at 10 µM [27]: 21.3%; inhibition of growth at 10 µM [28]: 18.1%; inhibition of growth at 10 µM [29]: 26.1%; inhibition of growth at 10 µM [30]: 52.5%; inhibition of growth at 10 µM [31]: < 10%; inhibition of growth at 10 µM [32]: 17.9%; inhibition of growth at 10 µM [33]: 11.3%; inhibition of growth at 10 µM [34]: 36.2% |
